Our source for the Luciferase activity and RLU values is ChEMBL document CHEMBL1131618, “Synthesis, activity, and structure--activity relationship studies of novel cationic lipids for DNA transfer” (1998).

Molecules are shown by their SMILES.

Assay [1] concerns HeLa. The experiment in a line: Luciferase activity in human Hela cells. The format is functional. The method in brief:
(§1)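 5×10^4 cells plated in DMEM at 37 °C, 5% CO2, and transfected after 24 h at 50/70% confluency in serum-free medium. CMV-luciferase plasmid mixed with cationic lipid in 75 mM NaCl final, four lipid:DNA ratios, added dropwise, triplicates. Serum added to 10% at 2 h, then 44 h more. Lysate supernatant read with 10 s luminometer counting. Value at optimal ratio.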

Assay [2] relates to NIH3T3. As to the kind of experiment: Luciferase activity in mouse fibroblasts NIH3T3 cells. The class given is functional. The method, boiled down:
as §1

The subject of assay [3] is NIH3T3. As to the kind of experiment: Compound was tested for the impact of introduction of molecular probe as side chain entity in the linker position on expression of luciferase in transfected NIH3T3 cells (RLU = luciferase activity in relative light units (RLU)/10 s for 10E3 plated cells). The format is functional, Mus musculus. The method, boiled down: as §1
Assay [4] relates to CV1 cells (Cercopithecus aethiops). As to the kind of experiment: Compound was tested for the impact of introduction of molecular probe as side chain entity in the linker position on expression of luciferase in transfected CV1 cells (RLU = luciferase activity in relative light units (RLU)/10 s for 10E3 plated c ells).
Assay [5] relates to HeLa. The experiment in a line: Compound was tested for the impact of introduction of a side chain entity in the linker position on expression of luciferase in transfected HeLa cells (RLU = luciferase activity in relative light units (RLU)/10 s for 10E3 plated cells). The format is functional, Homo sapiens. The method, boiled down:
as §1

Assay [6] has as its system NIH3T3. As to the kind of experiment: Compound was tested for the impact of introduction of a side chain entity in the linker position on expression of luciferase in transfected NIH3T3 cells (RLU = luciferase activity in relative light units (RLU)/10 s for 10E3 plated cells). The class given is functional, Mus musculus. The method in brief:
as §1

Assay [7] concerns HeLa. As to the kind of experiment: Compound was tested for the impact of linker length on expression of luciferase in transfected HeLa cells (RLU = luciferase activity in relative light units (RLU)/10 s for 10E3 plated cells). The format is functional, Homo sapiens. The method, boiled down:
as §1

Another assay deals with CV-1. As to the kind of experiment: Compound was tested for luciferase activity in Monkey CV1 Cell Lines. The class given is functional, Cercopithecidae. The method, boiled down:
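CV1 cells (5×10^4) plated in MEM at 37 °C, 5% CO2, and transfected after 24 h at 50/70% confluency in serum-free medium. CMV-luciferase plasmid mixed with lipid in 75 mM NaCl final, four lipid:DNA ratios, triplicates. 10% serum added at 2 h, then 44 h more. Lysates counted 10 s. Value reported at optimal ratio.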

The subject of assay [8] is HeLa. As to the kind of experiment: Compound was tested for the impact of polyamine geometry on expression of luciferase in transfected HeLa cells (RLU = luciferase activity in relative light units (RLU)/10 s for 10E3 plated cells). The class given is functional, Homo sapiens. The method, boiled down:
as §1

Assay [9] deals with NIH3T3. The experiment in a line: Compound tested for the impact on expression of luciferase in transfected NIH3T3 cells (RLU = luciferase activity in relative light units (RLU)/10 s for 10E3 plated cells). The class given is functional, Mus musculus. The method in brief: as §1
Assay [10] deals with NIH3T3. The experiment in a line: Compound was tested for the impact of the length of the lipid on expression of luciferase in transfected NIH3T3 cells (RLU = luciferase activity in relative light units (RLU)/10 s for 10E3 plated cells). The class given is functional, Mus musculus. The method in brief: as §1
Assay [11] concerns HeLa. The experiment in a line: Compound was tested for the impact of the length of the lipid on expression of luciferase in transfected HeLa cells (RLU = luciferase activity in relative light units (RLU)/10 s for 10E3 plated cells). The format is functional, Homo sapiens. The method, boiled down:
as §1

Consider `CCCCCCCCCCCCCCCCCCN(CCCCCCCCCCCCCCCCCC)C(=O)[C@H](CCCCN)NC(=O)CNCCCNCCCCNCCCN`, for which the Luciferase activity in the assay on HeLa [1] is 700000 RLU 10s-1; in the assay on NIH3T3 [2], 10000000 RLU 10s-1.
`CCCCCCCCCCCCCCCCCCN(CCCCCCCCCCCCCCCCCC)C(=O)C(CCCCNC(=O)CCCCC1SC[C@@H]2NC(=O)N[C@H]12)NC(=O)CNCCCNCCCCNCCCN` (stereo partly drawn): the RLU in the assay on NIH3T3 [3] amounted to 5400000; in assay [4], 160000.
For the compound `CCCCCCCCCCCCCCCCCCN(CCCCCCCCCCCCCCCCCC)C(=O)C(CCCCNC(=O)OCc1ccccc1Cl)NC(=O)CNCCCNCCCCNCCCN` (stereo not drawn), the Luciferase activity in the assay on HeLa [1] is 1400000 RLU 10s-1; with NIH3T3 [2], 30000000 RLU 10s-1. The RLU in the assay on HeLa [5] was found to be 1400000; with NIH3T3 [6], 30000000.
On to `CCCCCCCCCCCCCCCCCCN(CCCCCCCCCCCCCCCCCC)C(=O)CCCCCNC(=O)CNCCCNCCCCNCCCN`, for which the Luciferase activity with HeLa [1] is on record as 3500000 RLU 10s-1. Moreover, the RLU in the assay with HeLa [7] is recorded as 3500000.
As to `CCCCCCCCCCCCCCCCCCN(CCCCCCCCCCCCCCCCCC)C(=O)C(CCCCNC(=O)CCCC[C@H]1SC[C@@H]2NC(=O)N[C@@H]21)NC(=O)CNCCCNCCCCNCCCN` (stereo partly drawn), the Luciferase activity in the assay with CV-1 worked out at 160000 RLU 10s-1; with NIH3T3 [2], 5400000 RLU 10s-1.
With `CCCCCCCCCCCCCCCCCCN(CCCCCCCCCCCCCCCCCC)C(=O)CNC(=O)CNCCN(CCN)CCN`, the RLU with HeLa [8] was found to be 130000; in the assay with NIH3T3 [9], 20000000. For the same compound, the results for the Luciferase activity in the assay with HeLa [1] and in the assay on NIH3T3 [2] were 130000 RLU 10s-1 and 20000000 RLU 10s-1, respectively.
Compound `CCCCCCCCCCCCCCCCCCN(CCCCCCCCCCCCCCCCCC)C(=O)CNCCCN(CCCN)CCCCN(CCCN)CCCN` registered an RLU with NIH3T3 [9] of 59000000.
Take `CCCCCCCCCCCCCCCCCCN(CCCCCCCCCCCCCCCCCC)C(=O)CNCCCNCCCCNCCCN`: the Luciferase activity in the assay with HeLa [1] amounted to 2600000 RLU 10s-1; in the assay on NIH3T3 [2] it was 2000000 RLU 10s-1. Besides, the figures for the RLU in the assay on HeLa [7] and in the assay with NIH3T3 [9] were 2600000 and 2000000, respectively.
`CCCCCCCCCCCCCCCCCCN(CCCCCCCCCCCCCCCCCC)C(=O)C(CCC(=O)O)NC(=O)CNCCCNCCCCNCCCN` (stereo not drawn): the RLU was 15000000 in the assay with HeLa [5] and 63000000 with NIH3T3 [6].
For `CCCCCCCCCCCCCCCCCCN(CCCCCCCCCCCCCCCCCC)C(=O)[C@H](CCC(=O)O)NC(=O)CNCCCNCCCCNCCCN`, the Luciferase activity in the assay with HeLa [1] turned out to be 15000000 RLU 10s-1; in the assay on NIH3T3 [2], 63000000 RLU 10s-1.
`CCCCCCCCCCCCCCCCCCN(CCCCCCCCCCCCCCCCCC)C(=O)CNC(=O)CNCCN(CCCN)CCCCN(CCCN)CCCN`: the Luciferase activity amounted to 580000 RLU 10s-1 with HeLa [1] and 68000000 RLU 10s-1 in the assay with NIH3T3 [2].
On to `CCCCCCCCCCCCCCCCCCN(CCCCCCCCCCCCCCCCCC)C(=O)CNC(=O)CNCCCNCCCCNCCCN`, for which the RLU in the assay on HeLa [8] was 2400000; in the assay on NIH3T3 [10] it was 44000000; with HeLa [7], 2400000; in the assay with HeLa [5] it was 10000000; with NIH3T3 [3], 26000000; with NIH3T3 [9] it was 54000000. Further, the RLU in the assay on HeLa [11] turned out to be 890000; with NIH3T3 [6], 200000000; in [4], 7000.
In the assay on NIH3T3 [9], `CCCCCCCCCCCCCCCCCCN(CCCCCCCCCCCCCCCCCC)C(=O)CNCCN(CCN)CCN` yielded an RLU of 1500000. For the same compound, the Luciferase activity in the assay with NIH3T3 [2] amounted to 1500000 RLU 10s-1.
In the case of `CCCCCCCCCCCCCCCCCCN(CCCCCCCCCCCCCCCCCC)C(=O)C(N)CCCN=C(N)N` (stereo not drawn), the Luciferase activity with HeLa [1] amounted to 4700 RLU 10s-1; with NIH3T3 [2] it was 8700 RLU 10s-1. The RLU in the assay with HeLa [5] is recorded as 4700; with NIH3T3 [6], 8700.
As for `CCCCCCCCCCCCCCCCCCN(CCCCCCCCCCCCCCCCCC)C(=O)C(CCCN=C(N)N)NC(=O)CNCCCNCCCCNCCCN` (stereo in doubt; form 2), the Luciferase activity in the assay with HeLa [1] turned out to be 8200000 RLU 10s-1; with NIH3T3 [2], 11000000 RLU 10s-1.
Consider `CCCCCCCCCCCCCCCCCCN(CCCCCCCCCCCCCCCCCC)C(=O)C(CCCC/N=C(\S)Nc1ccc(-c2c3ccc(=[N+](C)C)cc-3oc3cc(N(C)C)ccc23)c(C(=O)[O-])c1)NC(=O)CNCCCNCCCCNCCCN` (stereo not drawn) [CATIONIC LIPID], for which the Luciferase activity in the assay on CV-1 was 130000 RLU 10s-1; in the assay on NIH3T3 [2], 1200000 RLU 10s-1. Further, the figures for the RLU (with NIH3T3 [3]; in assay [4]) were 1200000 and 130000, respectively.
